Compound activity deposited in PubChem BioAssay by several laboratories.
PfM18AAP inh = blocks P. falciparum M18 aspartyl aminopeptidase | recombinant PfM18AAP, H-Glu-NHMec fluorogenic cleavage | inhibition, % at 7.35 µM | 1.2% of 290,000 active | AID 1822;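 active means inhibition above the campaign mean inhibition over all tested compounds plus 3 SD, cut at about 28% in these data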;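 further: 0% = plate median of test compound wells and 100% = 2 mM ZnCl2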
zVAD death inh = L929 zVAD cell death inhibition. L929 zVAD necroptosis rescue, ATP luminescence, 24 h; with zVAD 60 µM. viability rescue, % at 10 µM. 0.38% of 220,000 active. AID 1377;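 active means activation, scaled between plate controls, above about 75%, limit read from the data; inactive means activation under that limit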;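 further: 0% = zVAD with DMSO and 100% = DMSO alone without zVAD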
RBBP9 inhibitor = inhibitors of human serine hydrolase RBBP9; recombinant RBBP9, FP-Rh probe fluorescence polarization; 0.2% of 220,000 active; inhibition, % at 7.94 µM; O75884; AID 1515;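 active means inhibition above the campaign mean of all tested compounds plus 3 SD, cut at about 14% in these data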;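 further: plate controls were DMSO wells with RBBP9 for no effect and wells lacking RBBP9 protein for full effect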
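Material: RBBP9 protein. Amount: RBBP9 at 2.5 µM in dispensed solution, before mixing. Schedule: 30 min then 45 min, 25 °C. Medium: Tris buffer pH 8.0, NaCl, Pluronic. Measured by: fluorescence polarization. Measure: percent inhibition from mP, scaled between DMSO and no-protein wells. Replication: one well per compound.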
Wee1 degr inh = blocks degradation of human Wee1 kinase; HeLa Luc-Wee1K328M stability, luciferase luminescence; 100% = proteasome inhibitor MG132 effect; reporter increase, % at 5 µM; 1.2% of 220,000 active; AID 1321;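 active means activation above the mean of all tested compounds plus 3 SD, set per screening run, cut at about 8.8% in these data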;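 further: cells exposed to compound for 20 h before luminescence read; 0% = DMSO alone and 100% = MG132 at 30 µM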
Target sequence (P30291 whole entry K328M): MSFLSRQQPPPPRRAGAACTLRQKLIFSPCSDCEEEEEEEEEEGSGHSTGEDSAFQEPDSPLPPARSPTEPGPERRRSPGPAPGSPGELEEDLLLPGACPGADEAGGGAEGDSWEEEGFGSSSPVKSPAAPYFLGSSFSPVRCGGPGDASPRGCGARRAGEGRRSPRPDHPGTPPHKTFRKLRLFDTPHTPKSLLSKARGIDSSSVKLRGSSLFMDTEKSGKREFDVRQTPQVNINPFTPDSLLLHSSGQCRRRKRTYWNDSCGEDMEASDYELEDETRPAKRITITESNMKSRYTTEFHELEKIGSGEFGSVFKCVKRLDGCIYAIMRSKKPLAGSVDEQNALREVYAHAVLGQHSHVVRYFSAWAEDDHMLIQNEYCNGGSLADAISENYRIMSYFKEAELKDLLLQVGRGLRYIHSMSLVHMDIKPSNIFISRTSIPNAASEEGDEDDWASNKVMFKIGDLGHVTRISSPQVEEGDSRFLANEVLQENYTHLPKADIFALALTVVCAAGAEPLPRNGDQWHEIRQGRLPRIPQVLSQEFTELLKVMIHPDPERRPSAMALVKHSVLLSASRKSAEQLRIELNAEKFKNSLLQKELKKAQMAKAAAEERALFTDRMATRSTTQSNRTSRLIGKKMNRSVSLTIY
TNF necrop inh = TNF-alpha cell death inhibition in Jurkat FADD-/- cells. Jurkat FADD-/- TNF necroptosis rescue, ATP luminescence, 24 h; 0 = TNF only, 100 = no-TNF cells. activation (protection from cell death), % at 10 µM. AID 463075. 0.068% of 220,000 active;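 active means activation, meaning protection from cell death, of at least 50% relative to plate controls; inactive means activation below 50%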;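 further: necroptosis triggered by 40 ng/mL TNF-alpha added together with compound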
p97 inhibitor = inhibitors of human p97 ATPase; P55072; recombinant p97 ATPase, Kinase-Glo ATP luminescence, 3 h; inhibition, % at 8 µM; 0.42% of 220,000 active; in the data active means inhibition above about 15%;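 further: 0% = DMSO vehicle and 100% = wells lacking enzyme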
* marks the source's active call; other numbers are inactive results; . = not tested or not shown. Compounds with a hit are over-represented: about 2.7% of the library has one in this group of screens.

SMILES	PfM18AAP inh	zVAD death inh	RBBP9 inhibitor	Wee1 degr inh	TNF necrop inh	p97 inhibitor
CCOC(=O)COc1ccc2ccccc2c1/C=C/[N+](=O)[O-]	37*	0	-10	0	1	9
O=C(NC(=O)c1ccccc1)OCC1CCCN2CCCCC12 (centres undefined)	-9	0	-1	1	2	-4
O=C1OCC2=C1C(c1ccc(F)cc1)CC(=O)N2c1ccccc1 (centres undefined)	15	-1	-1	8.9*	0	4
O=C(Cc1ccsc1)Nc1ccccc1F	-3	.	.	.	.	.
COc1ccccc1N(C)S(=O)(=O)c1ccc(C(=O)OCC(=O)Nc2ccccc2F)cc1	2	2	-7	11*	1	4
COc1ccc(O)c(C(=O)CC(=O)c2ccccc2C)c1	6	-1	-7	8.9*	-1	-1
CN(Cc1ccccc1)c1nc(-c2cccc([N+](=O)[O-])c2)nc2ccccc12	-4	0	-13	11*	2	-4
CC(C)Cn1c(-c2cccs2)nc2nc3ccccc3nc21	-2	1	-4	6	-4	0
CCc1ccccc1-n1c(-c2ccncc2)n[nH]c1=S	30*	2	-9	-3	1	4
CC(Sc1cccc[n+]1[O-])C(=O)Nc1ccc(Oc2ccccc2)cc1 (centres undefined)	-2	1	-11	5	-1	10
CCN(CC)CCN(Cc1cc2cc3c(cc2[nH]c1=O)OCO3)C(=S)NCC1CCCO1 (centres undefined)	28*	-3	0	-1	1	3
Cc1cc(C)c2c(N)c(C(=O)c3ccccc3)sc2n1	-4	1	-2	11*	1	1
Cc1nnc(SCC(=O)NC(=O)Nc2ccc3c(c2)OCCO3)n1N	1	1	-2	-1	0	10
c1ccc(C2Nc3ccccc3C3OCCCC23)cc1 (centres undefined)	8	.	.	.	.	.
O=C(NNc1cccc(Cl)n1)c1cccnc1Cl	32*	1	5	2	2	7
O=[N+]([O-])c1ccc(Nc2ccccc2)nc1	1	24	-9	1	90*	7
CCc1ccc(NC(=O)c2noc3c2CCCCC3)cc1	1	6	2	-2	4	1
O=C(CCCc1ccccc1)Nc1cccc2c1CCCC2	6	0	4	11*	2	0
CCC(=O)c1ccccc1OCCN1CCN(CC)CC1	31*	0	-1	2	2	13
CCOc1cc(NC(=S)NCCCN2CCOCC2)c(OCC)cc1NC(=O)C1CCCCC1	-5	-2	-2	0	1	-5
COc1cc(/C=C2/NC(=O)N(c3cccc(Cl)c3)C2=O)ccc1O	13	1	-8	4	-8	7
COC(=O)c1cc(NS(=O)(=O)c2ccc(C)c3ccccc23)ccc1N1CCOCC1	-4	0	0	9.0*	2	1
O=c1cnnc(N/N=C/c2c[nH]c3ccccc23)[nH]1	29*	2	4	-1	-2	2
Cc1cc(C(=O)N/N=C/c2ccc(-c3cccc(Br)c3)o2)n[nH]1	-2	37	-5	10*	14	0
O=C(Nc1nccs1)C(Br)C(Br)c1ccccc1 (centres undefined)	31*	.	.	.	.	.
SMILES	PfM18AAP inh	zVAD death inh	RBBP9 inhibitor	Wee1 degr inh	TNF necrop inh	p97 inhibitor
CC1CCN(c2ncnc3c2cnn3-c2ccccc2)CC1	-5	2	-6	11*	2	-4
CCOC(=O)c1sc(NNC(=O)c2ccc(F)cc2)nc1C	28*	1	6	-1	5	3
COc1ccccc1NC(=O)CCC(=O)OCc1ccc(Cl)cc1	-7	0	0	0	2	2
Cc1cc(C)c(S(=O)(=O)/N=C2/C=C(Sc3ncn[nH]3)C(=O)c3ccccc32)cc1C	40*	1	8	-3	-9	13
CNNC(=S)NC1CC2CC1C1C=CCC21 (centres undefined)	18	1	3	1	1	9
O=C(CS(=O)(=O)c1ccccc1)c1cc2ccccc2oc1=O	20	.	.	.	.	.
Cc1cc(NC(=O)Nc2ccc(Cl)cc2)n(C)n1	0	.	.	.	.	.
N#CCCN(Cc1cccnc1)C(=S)NC(=O)C1CC1	0	3	-8	-4	0	4
O=C(O)CC/C(=N\Nc1ccc([N+](=O)[O-])cc1S(=O)(=O)N1CCOCC1)c1cccs1	30*	0	-5	-2	-2	5
CCCc1ccc(-c2cc(NC(=O)CSc3nnc(N)s3)n(-c3ccccc3)n2)cc1	0	2	-11	10*	-1	4
N#Cc1c(SCc2ccccc2)sc(C(=O)c2ccccc2)c1N	-2	0	-11	9.2*	0	5
Cc1occc1C(=O)NNC(=O)Nc1ccc(F)cc1F	30*	1	-5	-3	2	5
COCCNC(=O)[C@H](C)[C@H]1C[C@]1(C)[C@H](NC(=O)OCc1ccccc1)c1ccccc1	-8	-1	-11	9.1*	1	-8
COc1ccc(C(=O)NCc2ccc(Cl)c(Cl)c2)cc1OC	-4	0	-4	0	3	0
Cn1c(SCC2CCCO2)nnc1-c1cccc([N+](=O)[O-])c1 (centres undefined)	3	-1	-7	3	1	-4
Cc1ccc(C)c(OCC(=O)N/N=C/c2ccsc2)c1	-8	0	2	-2	-1	-3
CC(C)CC(C(=O)OCC(=O)Nc1ncc(Cl)cc1Cl)N1C(=O)c2ccccc2C1=O (centres undefined)	3	0	1	11*	0	-1
S=C(NCCOCCOCCNC(=S)Nc1ccccc1)Nc1ccccc1	28*	0	-2	1	-1	-2
Oc1ccc(Br)cc1/C=N/Nc1ncc(-c2ccccc2)cn1	-11	60	-3	-2	-1	2
O=C(NCc1n[nH]c(=S)n1-c1ccccc1)c1cccs1	28*	1	-4	1	0	-2
Cc1c(Cl)cccc1-n1c(-c2cccnc2)n[nH]c1=S	31*	0	-5	-1	1	2
COc1ccc(CCNC(=O)c2cc3c(=O)n4ccccc4nc3n(Cc3ccco3)c2=N)cc1OC	4	.	.	.	.	.
O=C(N/N=C/c1cccc(OC(=O)c2cccc(Br)c2)c1)c1ccncc1	-3	.	.	.	.	.
O=C(Cc1c(F)cccc1Cl)NCCCn1ccnc1	28*	0	5	-2	0	1
O=C(Nc1ccccc1N1CCN(C(=O)c2ccccc2)CC1)c1cccc(Cl)c1	-5	0	-3	9.2*	0	0
CCN(c1ccc(NC(=O)c2ccc(Cl)nc2)cc1)C(C)C	-1	-1	-8	3	-2	-7
COc1cc(CC(=O)NCC(C)(C)N2CCOCC2)cc(OC)c1OC	5	.	.	.	.	.
O=C(NCC1OCCCN1S(=O)(=O)c1cc(F)ccc1F)C(=O)NC1CCCCC1 (centres undefined)	0	0	-11	0	2	1
